Source: ChEMBL document CHEMBL3779799, “Antifibrotic and anticancer action of 5-ene amino/iminothiazolidinones” (Eur J Med Chem, 2016)

What was measured:
[1] = Cytotoxicity against human SNB75 cells assessed as cell growth at 10^-5 M after 48 hrs by sulforhodamine B assay relative to control; type: functional; settings: SNB-75, 48 h, read-out: Activity
In short: (§1)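 NCI ~60 human tumor cell line one-dose screen covering nine cancer types. Cells were preincubated 24–48 h, then exposed to compound at 10^-5 M for 48 h. SRB protein staining was the endpoint, and growth percent was calculated versus untreated control cells.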

[2] = system: HFL1; assay: Antifibrotic activity in HFL1 cells assessed as inhibition of cell viability after 48 hrs by sulforhodamine B assay; type: functional, cell-based; settings: Homo sapiens, HFL1, 48 h
In short: (§2)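 HFL-1 human fetal lung fibroblasts (DMEM, 10% FCS, passages 14–18) seeded at 8000 cells/well, attached overnight, then exposed to a range of concentrations for 48 h in triplicate. Cells were fixed with TCA and stained with 0.4% SRB, bound dye was solubilized in Tris, and OD was read at 570 nm relative to control.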

[3] = system: HFL1; assay: Antifibrotic activity in HFL1 cells assessed as inhibition of cell viability at >1 uM after 48 hrs by sulforhodamine B assay relative to control; type: functional; settings: Homo sapiens, HFL1, 48 h; in short: as §2
[4] = Cytotoxicity against human SF295 cells assessed as cell growth at 10^-5 M after 48 hrs by sulforhodamine B assay relative to control; type: functional; settings: SF-295, 48 h, read-out: Activity; in short: as §1
[5] = Cytotoxicity against human NCI60 cells assessed as cell growth at 10^-5 M after 48 hrs by sulforhodamine B assay relative to control; type: functional; settings: NCI60, 48 h, read-out: Activity; in short: as §1
[6] = system: MDA-MB-435; assay: Cytotoxicity against human MDA-MB-435 cells assessed as cell growth at 10^-5 M after 48 hrs by sulforhodamine B assay relative to control; type: functional; settings: MDA-MB-435, 48 h, read-out: Activity; in short: as §1
[7] = Cytotoxicity against human UO31 cells assessed as cell growth at 10^-5 M after 48 hrs by sulforhodamine B assay relative to control; type: functional; settings: UO-31, 48 h, read-out: Activity; in short: as §1
[8] = Cytotoxicity against human MOLT4 cells assessed as cell growth at 10^-5 M after 48 hrs by sulforhodamine B assay relative to control; type: functional; settings: MOLT-4, 48 h, read-out: Activity; in short: as §1
[9] = Cytotoxicity against human RPMI8226 cells assessed as cell growth at 10^-5 M after 48 hrs by sulforhodamine B assay relative to control; type: functional; settings: RPMI-8226, 48 h, read-out: Activity; in short: as §1
[10] = system: NCI-H522; assay: Cytotoxicity against human NCI-H522 cells assessed as cell growth at 10^-5 M after 48 hrs by sulforhodamine B assay relative to control; type: functional; settings: NCI-H522, 48 h, read-out: Activity; in short: as §1
[11] = Antioxidant activity assessed as inhibition of superoxide anion generation measured for 3 mins by nitro blue tetrazolium assay; type: physicochemical
In short: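 Cell-free superoxide generated by xanthine (1 mM) and xanthine oxidase (0.11 U/mL), with NBT (50 µM) as detector. Compounds in DMSO were tested up to 10 µM, with DMSO held at 0.1%. NBT reduction rate (dA560/dt) was read spectrophotometrically over 3 min from the linear part.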

| SMILES | growth at 10 µM [1] [%] | IC50 [2] [µM] | Emax [3] [%] | growth at 10 µM [4] [%] | growth at 10 µM [5] [%] | growth at 10 µM [6] [%] | growth at 10 µM [7] [%] | growth at 10 µM [8] [%] | growth at 10 µM [9] [%] | growth at 10 µM [10] [%] | IC50 [11] [µM] | Emax ([11]; 0.05 h) [%] |
| --- | --- | --- | --- | --- | --- | --- | --- | --- | --- | --- | --- | --- |
| COc1ccc(-c2nnc(NC3=NC(=O)/C(=C/c4ccc(N(C)C)cc4)S3)o2)cc1 | 60.4 | 0.15 | 52.4 | 69.8 | 92.8 | 47.8 | – | – | – | – | – | – |
| CN(C1=NC(=O)/C(=C2/C(=O)Nc3ccccc32)S1)c1ccc(O)cc1 | – | 1.78 | 27.3 | – | 85.6 | – | 21.4 | 60.2 | 55.2 | 65.2 | 0.35 | 71.7 |
